# pIC50: −log10 of the molar value. Calls of active or inactive are those of the source. The rule behind the calls is not given here.
# How the values were obtained:
# [1] = Antiproliferative activity against human U251MG cells for 72 hrs by cyquant assay; type: functional, cell-based; settings: U-251, 72 h
# Outline: (§1)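 CyQuant proliferation assay after 72 h compound exposure of cultured cells; relative viability normalized to DMSO-treated control; IC50 values derived. Glioma lines grown in RPMI or DMEM with 10% FBS and 1% nonessential amino acids.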
# [2] = Cytotoxicity against mouse V-Src -transformed NIH/3T3 cells at 1 uM by trypan blue exclusion with phase contrast microscopy; type: cell-based; settings: nih3t3, 1 µM
# [3] = target: Microtubule-associated protein 1B (Homo sapiens) (UniProt P46821); experiment: Decrease in MAP1B expression in human U251MG cells at 5 uM for 1 hr by mass spectrometry relative to control; type: functional, cell-based; settings: U-251
# Sequence of Microtubule-associated protein 1B (Homo sapiens) (P46821 2-2206 limits assumed): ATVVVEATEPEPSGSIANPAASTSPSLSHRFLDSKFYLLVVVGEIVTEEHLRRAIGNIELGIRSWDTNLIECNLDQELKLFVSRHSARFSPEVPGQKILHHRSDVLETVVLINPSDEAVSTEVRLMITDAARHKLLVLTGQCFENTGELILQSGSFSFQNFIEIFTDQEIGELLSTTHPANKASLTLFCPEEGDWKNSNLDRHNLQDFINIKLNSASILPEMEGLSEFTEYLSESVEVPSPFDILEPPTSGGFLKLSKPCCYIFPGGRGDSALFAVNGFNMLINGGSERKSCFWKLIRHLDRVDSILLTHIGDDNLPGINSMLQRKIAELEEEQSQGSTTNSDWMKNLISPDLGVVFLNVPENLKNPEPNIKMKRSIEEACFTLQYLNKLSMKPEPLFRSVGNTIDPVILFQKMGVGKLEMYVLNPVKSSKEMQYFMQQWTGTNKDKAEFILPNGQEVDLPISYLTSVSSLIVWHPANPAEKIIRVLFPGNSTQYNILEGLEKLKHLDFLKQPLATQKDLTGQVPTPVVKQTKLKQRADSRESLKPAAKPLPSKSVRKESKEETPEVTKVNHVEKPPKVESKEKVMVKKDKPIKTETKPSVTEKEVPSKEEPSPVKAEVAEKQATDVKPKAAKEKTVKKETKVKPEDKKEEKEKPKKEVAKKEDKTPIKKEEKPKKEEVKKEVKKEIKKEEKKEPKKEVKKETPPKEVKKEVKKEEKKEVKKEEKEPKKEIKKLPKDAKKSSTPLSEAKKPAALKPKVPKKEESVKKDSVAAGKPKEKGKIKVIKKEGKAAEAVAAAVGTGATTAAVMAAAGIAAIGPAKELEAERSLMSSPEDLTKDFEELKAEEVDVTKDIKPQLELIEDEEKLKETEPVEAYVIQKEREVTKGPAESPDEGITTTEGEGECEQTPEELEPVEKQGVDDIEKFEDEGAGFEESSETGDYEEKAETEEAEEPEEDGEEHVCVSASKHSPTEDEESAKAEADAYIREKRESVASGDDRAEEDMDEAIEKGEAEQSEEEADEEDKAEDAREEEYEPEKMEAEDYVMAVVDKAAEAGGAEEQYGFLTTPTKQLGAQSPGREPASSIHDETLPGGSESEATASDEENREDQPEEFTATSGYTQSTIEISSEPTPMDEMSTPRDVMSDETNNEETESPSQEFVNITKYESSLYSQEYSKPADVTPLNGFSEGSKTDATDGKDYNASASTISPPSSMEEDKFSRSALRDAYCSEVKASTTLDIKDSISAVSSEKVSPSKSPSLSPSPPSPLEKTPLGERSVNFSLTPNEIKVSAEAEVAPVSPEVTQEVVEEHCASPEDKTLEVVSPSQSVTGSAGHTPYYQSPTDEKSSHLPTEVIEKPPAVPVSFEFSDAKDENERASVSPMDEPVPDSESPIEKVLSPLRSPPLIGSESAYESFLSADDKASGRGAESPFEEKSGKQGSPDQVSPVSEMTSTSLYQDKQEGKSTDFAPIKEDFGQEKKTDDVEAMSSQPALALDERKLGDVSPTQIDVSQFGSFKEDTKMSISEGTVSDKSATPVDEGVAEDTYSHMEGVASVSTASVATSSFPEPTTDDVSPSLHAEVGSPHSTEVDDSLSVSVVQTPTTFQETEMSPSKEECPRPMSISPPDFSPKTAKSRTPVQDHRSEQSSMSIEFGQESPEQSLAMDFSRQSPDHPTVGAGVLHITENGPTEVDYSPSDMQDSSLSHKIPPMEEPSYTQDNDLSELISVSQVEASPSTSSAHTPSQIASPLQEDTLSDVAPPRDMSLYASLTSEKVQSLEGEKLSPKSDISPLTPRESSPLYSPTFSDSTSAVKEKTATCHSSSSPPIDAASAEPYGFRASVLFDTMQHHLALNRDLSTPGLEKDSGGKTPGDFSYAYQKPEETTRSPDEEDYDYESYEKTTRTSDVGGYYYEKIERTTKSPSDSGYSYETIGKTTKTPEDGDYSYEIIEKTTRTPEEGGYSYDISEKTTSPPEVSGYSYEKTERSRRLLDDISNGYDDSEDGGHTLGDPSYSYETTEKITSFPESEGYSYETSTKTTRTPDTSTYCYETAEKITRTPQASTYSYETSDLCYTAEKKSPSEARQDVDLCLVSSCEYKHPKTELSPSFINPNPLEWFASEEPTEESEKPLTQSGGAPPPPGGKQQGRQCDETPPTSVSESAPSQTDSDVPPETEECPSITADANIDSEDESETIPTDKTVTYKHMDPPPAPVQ
# Sequence of Microtubule-associated protein 1B (Homo sapiens) (P46821 2207-2468 limits assumed): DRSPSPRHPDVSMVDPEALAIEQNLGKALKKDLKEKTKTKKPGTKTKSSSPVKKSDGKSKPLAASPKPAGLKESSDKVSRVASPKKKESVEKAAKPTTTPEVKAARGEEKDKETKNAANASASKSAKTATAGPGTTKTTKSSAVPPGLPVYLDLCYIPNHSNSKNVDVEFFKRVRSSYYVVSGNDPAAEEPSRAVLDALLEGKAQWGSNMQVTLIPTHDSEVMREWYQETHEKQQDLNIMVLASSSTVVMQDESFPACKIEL
# Outline: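 U251MG cells treated 1 h with 5 μM compound; whole-cell lysates analyzed by global proteomics mass spectrometry; protein levels expressed relative to DMSO-treated cells.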
# [4] = target: Stalled ribosome sensor GCN1 (Homo sapiens) (UniProt Q92616); experiment: Decrease in GCN1 expression in human Glioma (G22) patient derived xenograft cells at 5 uM for 2 hrs by immunoblot analysis; type: functional; settings: Glioma cell
# [5] = Cytotoxicity against mouse NIH/3T3 cells at 1 uM by trypan blue exclusion with phase contrast microscopy; type: cell-based; settings: nih3t3, 1 µM
# Mus musculus = experiment: Toxicity in mouse xenografted with U251MG cells assessed as activity at 2 mg/kg three times a week for 33 days administered via oral gavage; type: organism-based, U-251; settings: in vivo, 792 h
# Outline: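 Four-week-old female athymic nude mice, injected subcutaneously in the left flank with 7.3×10^6 U251MG cells in PBS/matrigel (1:1). Tumors of 170–250 mm^3 formed by day 20, and groups were matched for mean size. Dosing was 2 mg/kg by oral gavage, three times weekly for 33 days, with 1% DMSO vehicle. Animals were monitored daily and weighed every 3 days.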
# [6] = Decrease in vimentin expression in human Glioma (G22) patient derived xenograft cells at 5 uM for 2 hrs by immunoblot analysis; type: functional; settings: Glioma cell
# [7] = target: Signal transducer and activator of transcription 3 (Mus musculus) (UniProt P42227); experiment: Inhibition of Stat3 dimer DNA binding activity in mouse NIH3T3/vSrc nuclear extract at 10 uM preincubated for 30 mins followed by addition of radiolabeled probe hSIE for 30 mins by EMSA in presence of 50 uM Cys
# Sequence of Signal transducer and activator of transcription 3 (Mus musculus) (P42227 whole entry): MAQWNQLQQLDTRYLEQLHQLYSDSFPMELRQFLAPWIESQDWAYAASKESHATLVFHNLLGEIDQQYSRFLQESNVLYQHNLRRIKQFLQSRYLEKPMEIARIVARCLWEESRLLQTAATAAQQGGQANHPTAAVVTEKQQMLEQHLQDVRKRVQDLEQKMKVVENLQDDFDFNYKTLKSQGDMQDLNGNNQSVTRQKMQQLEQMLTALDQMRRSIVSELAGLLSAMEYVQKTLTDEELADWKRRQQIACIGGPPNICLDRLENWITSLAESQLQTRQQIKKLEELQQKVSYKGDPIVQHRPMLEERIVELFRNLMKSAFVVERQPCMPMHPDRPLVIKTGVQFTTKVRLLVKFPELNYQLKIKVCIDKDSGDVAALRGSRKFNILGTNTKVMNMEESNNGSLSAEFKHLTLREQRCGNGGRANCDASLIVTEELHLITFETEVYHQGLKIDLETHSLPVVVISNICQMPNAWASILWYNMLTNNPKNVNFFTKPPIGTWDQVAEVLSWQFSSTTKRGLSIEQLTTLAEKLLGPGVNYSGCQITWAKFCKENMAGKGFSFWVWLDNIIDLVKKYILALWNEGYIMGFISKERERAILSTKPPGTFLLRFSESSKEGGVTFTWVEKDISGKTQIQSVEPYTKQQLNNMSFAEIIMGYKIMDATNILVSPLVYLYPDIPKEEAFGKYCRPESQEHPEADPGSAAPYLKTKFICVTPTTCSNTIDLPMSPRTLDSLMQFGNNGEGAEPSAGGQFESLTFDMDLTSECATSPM
# [8] = Cytotoxicity against mouse NIH/3T3 cells at 2.5 uM by trypan blue exclusion with phase contrast microscopy; type: cell-based; settings: nih3t3, 2.5 µM
# [9] = target: Microtubule-associated protein 1B (Homo sapiens) (UniProt P46821); experiment: Decrease in MAP1B expression in human U373MG cells at 5 uM for 2 hrs by immunoblot analysis; type: functional, cell-based; settings: U-373MG ATCC
# U-251 [10] = experiment: Antitumor activity against human U251MG cells xenografted in mouse assessed as decrease in pStat3 level in tumor at 2 mg/kg three times a week for 33 days administered via oral gavage by immunoblot analysis; type: functional, organism-based
# Outline: (§2)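 Female athymic nude mice, 4 weeks old, given subcutaneous flank injections of 7.3×10^6 U251MG cells in PBS/matrigel; dosing began at 170–250 mm3 tumors (day 20). Oral gavage 2 mg/kg, vehicle 1% DMSO, for 33 days. Caliper volumes V = 0.52×a²×b, compared with vehicle by paired t test; tumor lysates immunoblotted for pStat3, Stat3, GAPDH.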
# [11] = Decrease in G6PD expression in human U373MG cells at 5 uM for 2 hrs by immunoblot analysis; type: functional, cell-based; settings: U-373MG ATCC
# [12] = Decrease in G6PD expression in human U251MG cells at 5 uM for 2 hrs by immunoblot analysis; type: functional, cell-based; settings: U-251
# U-251 [13] = experiment: Antimitotic activity in human U251MG cells assessed as defect in chromatid structure at 8 uM after 15 hrs confocal microscopic analysis; type: functional, cell-based
# Outline: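 U251MG on coverslips synchronized by double thymidine block (2 mM), released 9 h, treated 15 h (8 μM; paclitaxel 100 nM). Fixed 4% paraformaldehyde, digitonin-permeabilized, BSA-blocked, stained for β-tubulin and MAP1B with DAPI counterstain; chromatid structure and segregation scored by confocal microscopy.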
# U-251 [14] = experiment: Increase in importin subunit alpha2 expression in human U251MG cells at 5 uM for 1 hr by mass spectrometry relative to control; type: functional
# Outline: (§3)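 Global proteomic mass spectrometry of lysates from U251MG cells treated 1 h with 5 μM compound; protein levels expressed relative to DMSO-treated cells.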
# U-251 [15] = experiment: Antitumor activity against human U251MG cells xenografted in mouse assessed as decrease in tumor growth at 2 mg/kg three times a week for 33 days administered via oral gavage; type: functional, organism-based; outline: as §2
# [16] = Decrease in G6PD expression in human Glioma (G22) patient derived xenograft cells at 5 uM for 2 hrs by immunoblot analysis; type: functional; settings: Glioma cell
# [17] = Decrease in TrxR1 expression in human U373MG cells at 5 uM for 2 hrs by immunoblot analysis; type: functional, cell-based; settings: U-373MG ATCC
# [18] = Decrease in vimentin expression in human U373MG cells at 5 uM for 2 hrs by immunoblot analysis; type: functional, cell-based; settings: U-373MG ATCC
# [19] = Cytotoxicity against mouse V-Src -transformed NIH/3T3 cells at 2.5 uM by trypan blue exclusion with phase contrast microscopy; type: cell-based; settings: nih3t3, 2.5 µM
# [20] = Decrease in TrxR1 expression in human U251MG cells at 5 uM for 2 hrs by immunoblot analysis; type: functional, cell-based; settings: U-251
# [21] = Decrease in TrxR1 expression in human Glioma (G22) patient derived xenograft cells at 5 uM for 2 hrs by immunoblot analysis; type: functional; settings: Glioma cell
# [22] = target: T1, Signal transducer and activator of transcription 3 (Homo sapiens, UniProt P40763); experiment: Inhibition of Stat3 activity in human U251MG cells assessed as decrease in Bcl-xl expression at 5 uM after 24 hrs by immunoblot analysis; type: cell-based; settings: U-251
# T1 sequence (P40763 whole entry): as the sequence (P42227 whole entry) above, with D760E counted along it
# Outline: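 U251MG cells treated with 5 μM compound for 0–24 h. Whole-cell lysates immunoblotted for pStat3, Stat3, c-Myc, Bcl-2, Bcl-xL, Mcl-1, GAPDH. Control was 0.025% DMSO.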
# [23] = Decrease in TNAP2 expression in human U251MG cells at 5 uM for 1 hr by mass spectrometry relative to control; type: functional, cell-based; settings: U-251; outline: as §3
# [24] = target: T1, Signal transducer and activator of transcription 3; experiment: Inhibition of Stat3 phosphorylation in human U251MG cells transfected with Stat3 flag-tagged DNA-binding domain at 5 uM after 1.5 hrs by immunoblot analysis; type: cell-based; settings: U-251
# Outline: (§4)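 U251MG cells transiently transfected with 7.5–21 μg FLAG-Stat3 NTD, CCD, DBD or CTD plasmid, or pcDNA3 mock. Re-seeded 24 h later; after another 18 h, treated with or without 5 μM compound for 1.5 h. Whole-cell lysates immunoblotted for FLAG, pY705Stat3, Stat3, GAPDH. 0.025% DMSO control. Representative of 2 independent determinations.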
# [25] = Cytotoxicity against mouse NIH/3T3 cells after 72 hrs by cyquant cells; type: cell-based; settings: NIH3T3, 72 h; outline: as §1
# [26] = target: T1, Signal transducer and activator of transcription 3; experiment: Inhibition of Stat3 phosphorylation in human U251MG cells transfected with Stat3 flag-tagged C-terminal domain at 5 uM after 1.5 hrs by immunoblot analysis; type: cell-based; settings: U-251; outline: as §4
# [27] = target: T1, Signal transducer and activator of transcription 3; experiment: Inhibition of Stat3 phosphorylation in human U251MG cells transfected with Stat3 flag-tagged N-terminal domain at 5 uM after 1.5 hrs by immunoblot analysis; type: cell-based; settings: U-251; outline: as §4
fold change (FC) [3],inhibition [4],inhibition [9],SMILES,pIC50 [1],Activity (Mus musculus),inhibition [6],Activity (U-251 [10]),inhibition [11],inhibition [12],Activity (U-251 [13]),fold change (FC) (U-251 [14]),Activity (U-251 [15]),inhibition [16],inhibition [17],inhibition [18],inhibition [20],inhibition [21],further results
–,–,–,C/C=C(\C)C(=O)O[C@H]1C[C@@H](C)[C@]2(OC)CC[C@](C)(/C=C3/OC(=O)C(COC(C)=O)=C31)O2,5.47,–,–,–,–,–,–,–,–,–,–,–,–,–,–
0.413,Active,Active,C/C=C(\C)C(=O)OCC1=C2/C(=C\[C@@]3(C)CC[C@](O)(O3)[C@H](C)C[C@@H]2O)OC1=O,–,Non-toxic,Active,Active,Active,Active,Active,2.421,Active,Active,Active,Active,Active,Active,Activity [2]: Toxic; Activity [5]: Non-toxic; inhibition [7]: Active; Activity [8]: Non-toxic; Activity [19]: Toxic
0.649,Active,Active,C/C=C(\C)C(=O)O[C@H]1C[C@@H](C)[C@]2(O)CC[C@](C)(/C=C3/OC(=O)C(COC(C)=O)=C31)O2,5.77,Non-toxic,Active,Active,Active,Active,Active,2.0137,Active,Active,Active,Active,Active,Active,inhibition [22]: Active; fold change (FC) [23]: 0.449; inhibition [24]: inactive; pIC50 [25]: 5.70; inhibition [26]: Active; inhibition [27]: Active
